Test results as given in ChEMBL document CHEMBL1152539, “Synthesis and evaluation of bioactive naphthoquinones from the Brazilian medicinal plant, Tabebuia avellanedae” (Bioorg Med Chem, 2009).

Tests used:
[1] = Antiproliferative activity against human MPC5 cells after 72 hrs by trypan blue exclusion assay; assay type: cell-based; settings: MPC-5, 72 h
Outline: (§1)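 Cells were kept in DMEM with 10% fetal serum and exposed to four concentrations of compound for 72 h at 37 °C in humidified 5% CO₂. They were then stained with 0.25% trypan blue for 20 min, and viable cells were counted by light microscopy. IC₅₀ was derived from separate experiments run in triplicate.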

[2] = Antiproliferative activity against human SVCT-M12 cells after 72 hrs by trypan blue exclusion assay; assay type: cell-based; settings: SVCT-M12, 72 h; outline: as §1
[3] = Antiproliferative activity against human Hs888Lu cells after 72 hrs by trypan blue exclusion assay; assay type: cell-based; outline: as §1
[4] = Antiproliferative activity against human skin fibroblast after 72 hrs by trypan blue exclusion assay; assay type: cell-based; outline: as §1
[5] = tested on: Hepatocyte; assay: Antiproliferative activity against human hepatocytes after 72 hrs by trypan blue exclusion assay; assay type: cell-based; outline: as §1
[6] = Anticancer activity against DMBA/TPA-induced skin cancer in mouse assessed as incidence of papilloma at 85 nmol administered before TPA challenge measured after 15 weeks; assay type: functional
Outline: (§2)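 Mouse two-stage skin model: DMBA 390 nmol in 0.1 mL acetone applied topically by pipet. One week later, the same skin site was painted with test compound (85 nmol in acetone) or acetone alone, 60 min before TPA (1.7 nmol). Tumor response was scored as the average number of papillomas per mouse and the percentage of mice bearing papillomas.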

[7] = Cytotoxicity against human Raji cells assessed as cell viability at 500 molar ratio after 48 hrs by trypan blue staining; assay type: cell-based; settings: read-out: Activity
Outline: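 Raji cells incubated 48 h at 37 °C in medium containing n-butyric acid (4 mM), TPA (32 pmol) and various amounts of test compound, as part of the EBV-EA activation inhibition assay. Viability of the treated cells was then assayed by trypan blue staining.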

[8] = Anticancer activity against DMBA/TPA-induced skin cancer in mouse assessed as number of papillomas per mouse at 85 nmol administered before TPA challenge measured after 20 weeks; assay type: functional; outline: as §2
[9] = Cytotoxicity against human Raji cells assessed as cell viability at 1000 molar ratio after 48 hrs by trypan blue staining; assay type: cell-based; settings: read-out: Activity
Outline: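 Raji cells were exposed for 48 h at 37 °C to n-butyric acid (4 mM), TPA (32 pmol) and test compound, as in the EBV-EA induction setup. Viability of the treated cells was then measured by trypan blue staining.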

[10] = tested on: Raji; assay: Inhibition of 12-O-tetradecanoylphorbol-13-acetate-induced EBV-early antigen activation in human Raji cells assessed as EA induction at 10 molar ratio after 48 hrs by immunofluorescence technique relative to 12-O-tetradecanoylphorbol-13-acetate; assay type: cell-based; design: scale not given: the % may be the effect or the level left; settings: human gammaherpesvirus 4
Outline: (§3)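 Raji cells were incubated for 48 h at 37 °C in medium with n-butyric acid (4 mM), TPA (32 pmol) and graded amounts of test compound. Smears were stained for EBV-EA by indirect immunofluorescence, and positive cells were counted among at least 500 cells. Assays were run in triplicate. Activity was expressed relative to the n-butyric acid plus TPA control, set as 100%.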

[11] = tested on: Raji; assay: Inhibition of 12-O-tetradecanoylphorbol-13-acetate-induced EBV-early antigen activation in human Raji cells assessed as EA induction at 500 molar ratio after 48 hrs by immunofluorescence technique relative to 12-O-tetradecanoylphorbol-13-acetate; assay type: cell-based; design: scale not given: the % may be the effect or the level left; settings: human gammaherpesvirus 4; outline: as §3
[12] = Inhibition of 12-O-tetradecanoylphorbol-13-acetate-induced EBV-early antigen activation in human Raji cells after 48 hrs by immunofluorescence technique; assay type: cell-based, human gammaherpesvirus 4; outline: as §3
[13] = Anticancer activity against DMBA/TPA-induced skin cancer in mouse assessed as incidence of papilloma at 85 nmol administered before TPA challenge measured after 10 weeks; assay type: functional; outline: as §2
[14] = tested on: Raji; assay: Inhibition of 12-O-tetradecanoylphorbol-13-acetate-induced EBV-early antigen activation in human Raji cells assessed as EA induction at 1000 molar ratio after 48 hrs by immunofluorescence technique relative to 12-O-tetradecanoylphorbol-13-acetate; assay type: cell-based; settings: human gammaherpesvirus 4; outline: as §3
[15] = Anticancer activity against DMBA/TPA-induced skin cancer in mouse assessed as incidence of papilloma at 85 nmol administered before TPA challenge measured after 20 weeks; assay type: functional; outline: as §2
[16] = tested on: Raji; assay: Inhibition of 12-O-tetradecanoylphorbol-13-acetate-induced EBV-early antigen activation in human Raji cells assessed as EA induction at 100 molar ratio after 48 hrs by immunofluorescence technique relative to 12-O-tetradecanoylphorbol-13-acetate; assay type: cell-based; design: scale not given: the % may be the effect or the level left; settings: human gammaherpesvirus 4; outline: as §3

| Compound | EC50 [1] | EC50 [2] | EC50 [3] | EC50 [4] | EC50 [5] | Activity [6] | viability at 48 h, 500 molar ratio [7] | Activity [8] | viability at 48 h, 1000 molar ratio [9] | Activity [10] | Activity [11] | IC50 [12] | Activity [13] | EA induction relative to TPA control [14] | Activity [15] | Activity [16] |
| --- | --- | --- | --- | --- | --- | --- | --- | --- | --- | --- | --- | --- | --- | --- | --- | --- |
| CO[C@@]12[C@H](COC(N)=O)C3=C(C(=O)C(C)=C(N)C3=O)N1C[C@@H]1N[C@@H]12 [MITOMYCIN] | 2100 nM | 960 nM | 560 nM | 930 nM | 1460 nM | – | – | – | – | – | – | – | – | – | – | – |
| CC(O)c1cc2c(o1)C(=O)c1cccc(O)c1C2=O (racemic) | – | – | – | 45400 nM | 89300 nM | 47% | 70% | 3.9 | 60% | 52.9% | 6.2% | 34.9 mol ratio/32 pmol TPA | 7% | 0% | 67% | 20.7% |
